Test results published in ChEMBL document CHEMBL1134329, “Dopamine D(3) receptor antagonists. 1. Synthesis and structure-activity relationships of 5,6-dimethoxy-N-alkyl- and N-alkylaryl-substituted 2-aminoindans” (J Med Chem, 2001).

What was measured:
D(2) dopamine receptor = D(2) dopamine receptor (Rattus norvegicus, UniProt P61169); test: Affinity at D2 dopamine receptor on CHO cell membranes by [3H]PNU-86170 displacement.
Summary of the method: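 Cloned rat D2 receptor stably expressed in CHO cells; membranes from cell pellets disrupted in ice-cold 50 mM Tris/5 mM EDTA/5 mM EGTA pH 7.4 with graded centrifugation. [3H]-PNU-86170 (2 nM) competition, 11 concentrations in duplicate, 20 mM HEPES/10 mM MgSO4 pH 7.4, 1 h room temperature. Haloperidol 3 µM defines nonspecific binding. Filtration or SPA read-out; one-site fit IC50, Ki by Cheng-Prusoff.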

D(3) dopamine receptor = D(3) dopamine receptor (Rattus norvegicus, UniProt P19020); test: Affinity at rat D3 dopamine receptor on CHO cell membranes by [3H]spiperone displacement.
Sequence of D(3) dopamine receptor (P19020 whole entry): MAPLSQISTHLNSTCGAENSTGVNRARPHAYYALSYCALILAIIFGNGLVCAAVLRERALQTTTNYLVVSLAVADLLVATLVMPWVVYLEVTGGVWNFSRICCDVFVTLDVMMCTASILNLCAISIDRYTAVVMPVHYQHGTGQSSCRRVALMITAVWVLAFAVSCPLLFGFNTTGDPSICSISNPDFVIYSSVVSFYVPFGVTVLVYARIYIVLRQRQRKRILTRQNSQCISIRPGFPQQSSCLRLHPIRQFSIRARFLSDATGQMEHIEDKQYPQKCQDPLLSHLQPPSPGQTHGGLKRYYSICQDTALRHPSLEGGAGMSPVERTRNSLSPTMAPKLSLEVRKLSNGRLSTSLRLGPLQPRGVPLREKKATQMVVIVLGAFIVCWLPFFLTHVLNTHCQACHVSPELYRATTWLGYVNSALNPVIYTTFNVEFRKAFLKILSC

[1] = target: D(2) dopamine receptor (Rattus norvegicus) (UniProt P61169); test: Inhibition of [3H]-PNU-86170 binding at D2 dopamine receptors on CHO cell membranes; 1000 nM; type: cell-based
Sequence of D(2) dopamine receptor (Rattus norvegicus) (P61169 whole entry): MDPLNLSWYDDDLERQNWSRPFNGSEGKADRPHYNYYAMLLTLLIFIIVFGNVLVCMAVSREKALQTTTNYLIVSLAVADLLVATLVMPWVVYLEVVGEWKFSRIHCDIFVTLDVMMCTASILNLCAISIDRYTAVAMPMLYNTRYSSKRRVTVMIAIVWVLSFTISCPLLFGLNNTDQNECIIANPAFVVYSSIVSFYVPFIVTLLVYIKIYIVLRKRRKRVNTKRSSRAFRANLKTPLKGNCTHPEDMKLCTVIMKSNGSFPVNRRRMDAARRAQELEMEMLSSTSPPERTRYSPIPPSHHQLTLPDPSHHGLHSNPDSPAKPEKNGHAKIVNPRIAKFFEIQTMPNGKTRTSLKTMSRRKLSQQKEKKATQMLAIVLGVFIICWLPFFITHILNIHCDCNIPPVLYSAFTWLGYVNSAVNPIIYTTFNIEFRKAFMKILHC
Summary of the method: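 Single-point screen at 1000 nM in duplicate, reported as mean % inhibition. Rat D2 receptor stably expressed in CHO cell membranes, labelled with [3H]-PNU-86170 (2 nM). Buffer 20 mM HEPES/10 mM MgSO4 pH 7.4, 1 h at room temperature. Nonspecific binding defined by 3 µM haloperidol.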

Rattus norvegicus [2] = species: Rattus norvegicus; test: In vitro stability in rat hepatocytes relative to that of PNU-93385.; type: functional; details: Hepatocyte
Summary of the method: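 Compound incubated alongside reference PNU-93385. Metabolism followed by HPLC with UV detection. Intrinsic clearance is expressed relative to the reference to give relative metabolic stability.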

[3] = target: D(3) dopamine receptor (Rattus norvegicus) (UniProt P19020); test: Inhibition of [3H]spiperone at D3 dopamine receptors on CHO cell membranes; 1000 nM; type: cell-based
Sequence of D(3) dopamine receptor (Rattus norvegicus) (P19020 whole entry): as the sequence (P19020 whole entry) above
Summary of the method: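 Cloned rat D3 receptor in stably transfected CHO cell membranes, filtration assay with [3H]spiperone (0.3 nM). Single concentration of 1000 nM in duplicate, given as mean % inhibition. Buffer 20 mM HEPES, 10 mM MgSO4, 150 mM NaCl, 1 mM EDTA pH 7.4, 1 h at room temperature. 3 µM haloperidol for nonspecific binding.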

[4] = target: T1, 5-hydroxytryptamine receptor 1A (Rattus norvegicus, UniProt P19327); test: Binding affinity towards 5-hydroxytryptamine 1A receptor
T1 sequence (P19327 whole entry): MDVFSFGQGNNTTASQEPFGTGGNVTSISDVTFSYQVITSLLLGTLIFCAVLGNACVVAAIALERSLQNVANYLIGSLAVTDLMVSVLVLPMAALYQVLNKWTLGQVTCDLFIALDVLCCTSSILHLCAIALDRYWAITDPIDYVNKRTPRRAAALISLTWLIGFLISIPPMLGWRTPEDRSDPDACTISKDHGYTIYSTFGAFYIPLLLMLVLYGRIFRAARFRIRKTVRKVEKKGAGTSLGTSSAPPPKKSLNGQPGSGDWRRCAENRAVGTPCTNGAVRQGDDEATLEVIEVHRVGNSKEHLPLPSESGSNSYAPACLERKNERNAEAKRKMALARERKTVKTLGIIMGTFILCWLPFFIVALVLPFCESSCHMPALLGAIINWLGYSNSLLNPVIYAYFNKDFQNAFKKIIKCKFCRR
Summary of the method: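 Competition binding with [3H]-8-OH-DPAT at 5-HT1A sites in CHO cells expressing the cloned receptor. Affinity is given as Ki (nM) with SD or 95% CI. Compounds were first screened at 1 µmol/L in a monoaminergic/opioid/adrenergic receptor profile binding assay.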

Rattus norvegicus [5] = test: Inhibition of (+)-MK-801-induced hyperactivity in rats following 10 uM/kg i.p.; type: functional; set-up: scale not given: the % may be the effect or the level left
Summary of the method: (§1)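 Rats given (+)-MK-801 0.2 mg/kg sc plus test compound ip, 10-200 µmol/kg, in vehicle of 0.9% NaCl in 0.25% methylcellulose. Locomotor activity expressed as % of vehicle control ±SEM, 8-26 animals per group.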

Rattus norvegicus [6] = test: Inhibition of (+)-MK-801-induced hyperactivity in rats following 100 umol/kg i.p.; type: functional; set-up: scale not given: the % may be the effect or the level left; summary of the method: as §1
Rattus norvegicus [7] = test: Inhibition of (+)-MK-801-induced hyperactivity in rats following 200 umol/kg i.p.; type: functional; set-up: scale not given: the % may be the effect or the level left; summary of the method: as §1
Rattus norvegicus [8] = test: Inhibition of (+)-MK-801-induced hyperactivity in rats following 30 umol/kg i.p.; type: functional; set-up: scale not given: the % may be the effect or the level left; summary of the method: as §1

Sequence of D(2) dopamine receptor (P61169 whole entry): as the sequence (P61169 whole entry) above

| Compound | Ki (D(2) dopamine receptor) [nM] | Ki (D(3) dopamine receptor) [nM] | inhibition [1] [%] | Stability (Rattus norvegicus [2]) [%] | inhibition [3] [%] | other results |
| --- | --- | --- | --- | --- | --- | --- |
| CCCN(CCc1cccc(F)c1)C1Cc2cc(OC)c(OC)cc2C1 | 125 | 30 |  |  |  |  |
| CCCN(CCc1cccs1)C1Cc2cc(OC)c(OC)cc2C1 |  | 78 | 86 | 26 |  |  |
| CCCN(CCc1ccc(Br)cc1)C1Cc2cc(OC)c(OC)cc2C1 | 97 | 22 |  |  |  |  |
| CCN(CC)C1Cc2cc(OC)c(OC)cc2C1 |  |  | 9 |  | 20 |  |
| CCCN(CCCc1ccccc1)C1Cc2cc(OC)c(OC)cc2C1 | 155 | 23 |  | 67 |  |  |
| COc1cc2c(cc1OC)CC(N1CCCCCC1)C2 |  |  | 2 | 32 | 3 |  |
| COc1cc2c(cc1OC)CC(N(CCCF)CCCF)C2 |  |  |  | 8 | 3 |  |
| C=CCN(CC=C)C1Cc2cc(OC)c(OC)cc2C1 |  |  | 19 | 13 | 12 |  |
| CCCN(CCc1cccnc1)C1Cc2cc(OC)c(OC)cc2C1 | 286 | 134 |  |  |  |  |
| COc1cc2c(cc1OC)CC(N1CCCC1)C2 |  |  | 13 |  | 4 |  |
| CCC(CC)NC1Cc2cc(OC)c(OC)cc2C1 |  |  | 0 |  | 0 |  |
| COc1cc2c(cc1OC)CC(N1CCOCC1)C2 |  |  | 10 | 41 | -2 |  |
| CCCN(CCc1ccc(OC)c(OC)c1)C1Cc2cc(OC)c(OC)cc2C1 | 66 | 29 |  |  |  |  |
| CCCN(CC1CC1)C1Cc2cc(OC)c(OC)cc2C1 |  |  |  | 23 |  |  |
| CCCCN(CCCC)C1Cc2cc(OC)c(OC)cc2C1 |  | 180 | 22 | 13 |  |  |
| CCCN(CCc1ccsc1)C1Cc2cc(OC)c(OC)cc2C1 | 61 | 14 |  | 14 |  |  |
| CCCN(CCc1ccc(C(N)=O)cc1)C1Cc2cc(OC)c(OC)cc2C1 | 123 | 42 |  |  |  |  |
| CCCN(CCCF)C1Cc2cc(OC)c(OC)cc2C1 | 1840 | 342 |  | 9 |  |  |
| CCCN(CCc1ccc(OC)cc1)C1Cc2cc(OC)c(OC)cc2C1 | 163 | 39 |  | 53 |  |  |

| Compound | Ki (D(2) dopamine receptor) [nM] | Ki (D(3) dopamine receptor) [nM] | inhibition [1] [%] | Stability (Rattus norvegicus [2]) [%] | inhibition [3] [%] | other results |
| --- | --- | --- | --- | --- | --- | --- |
| CCC(C)NC1Cc2cc(OC)c(OC)cc2C1 (configuration not stated) |  |  | 4 |  | 0 |  |
| CCCN(Cc1ccsc1)C1Cc2cc(OC)c(OC)cc2C1 | 1240 | 374 |  | 15 |  |  |
| CCCN(CCC)C1Cc2cccc(OC)c2C1 (configuration not stated) | 4.2 | 45 |  |  |  | Ki [4]: 5.1 nM |
| CCCN(CCC)C1Cc2cc(OC)c(OC)cc2C1 [PNU-99194A] | 992 | 31 |  | 38 |  | Control (Rattus norvegicus [5]): 583%; Control (Rattus norvegicus [6]): 391%; Control (Rattus norvegicus [7]): 143%; Control (Rattus norvegicus [8]): 447% |
| CCCN(CCC)C1Cc2cccc(O)c2C1 (configuration not stated) | 5.2 | 42 |  |  |  | Ki [4]: 19.5 nM |
| COc1cc2c(cc1OC)CC(N(CC1CC1)CC1CC1)C2 |  |  | 15 | 22 | 0 |  |
| CCCN(CCc1ccccc1)C1Cc2cc(OC)c(OC)cc2C1 | 27 | 32 |  | 12 |  |  |
| CCCN1CC[C@H]2c3c(cccc3C(N)=O)CC[C@H]21 |  |  |  | 100 |  |  |
| CCCN(C(C)CC)C1Cc2cc(OC)c(OC)cc2C1 (configuration not stated) |  |  | 2 |  | 16 |  |
| COc1cc2c(cc1OC)CC(N(C)C)C2 |  |  | 19 | 59 | 26 |  |
| CCCN(CCc1cccc(N)c1)C1Cc2cc(OC)c(OC)cc2C1 | 162 | 45 |  |  |  |  |
| CCCN(CCc1ccc(C(F)(F)F)cc1)C1Cc2cc(OC)c(OC)cc2C1 | 310 | 34 |  |  |  |  |
| COc1cc2c(cc1OC)CC(N)C2 |  |  | 2 |  | 0 |  |
| CCCN(CCC)C1Cc2ccc(OC)cc2C1 (configuration not stated) | 263 | 84 |  |  |  |  |
| CCCN(CCc1csc(N)n1)C1Cc2cc(OC)c(OC)cc2C1 | 265 | 136 |  |  |  |  |
| CCCNC1Cc2cc(OC)c(OC)cc2C1 |  |  | 19 |  | 17 |  |
| CCCN(CCC)C1Cc2ccc(O)cc2C1 (configuration not stated) | 53 | 14 |  |  |  | Ki [4]: > 3000 nM |
| CCCN(CC)C1Cc2cc(OC)c(OC)cc2C1 | 374 | 65 |  | 42 |  |  |
| CCCN(Cc1cccs1)C1Cc2cc(OC)c(OC)cc2C1 |  |  | 20 | 35 | 35 |  |
